Keap1 Nrf2 FP – Keap1-Nrf2 protein-protein interaction inhibitors, primary screen, biochemical, fluorescence polarization, single point; Kelch-like ECH-associated protein 1 (Homo sapiens), Q14145; inhibition, % at 9.4 µM; Keap1 Kelch-Nrf2 peptide fluorescence polarization, 1536-well; actives 0.15% (n = 340,000); in the data active = inhibition above about 12%;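 also: human Keap1 Kelch domain with fluorescein labeled Nrf2 9mer peptide probe; higher means more block of Keap1 binding to Nrf2 peptide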
Target sequence (Q14145 whole entry, looked up, the tested form may be a part): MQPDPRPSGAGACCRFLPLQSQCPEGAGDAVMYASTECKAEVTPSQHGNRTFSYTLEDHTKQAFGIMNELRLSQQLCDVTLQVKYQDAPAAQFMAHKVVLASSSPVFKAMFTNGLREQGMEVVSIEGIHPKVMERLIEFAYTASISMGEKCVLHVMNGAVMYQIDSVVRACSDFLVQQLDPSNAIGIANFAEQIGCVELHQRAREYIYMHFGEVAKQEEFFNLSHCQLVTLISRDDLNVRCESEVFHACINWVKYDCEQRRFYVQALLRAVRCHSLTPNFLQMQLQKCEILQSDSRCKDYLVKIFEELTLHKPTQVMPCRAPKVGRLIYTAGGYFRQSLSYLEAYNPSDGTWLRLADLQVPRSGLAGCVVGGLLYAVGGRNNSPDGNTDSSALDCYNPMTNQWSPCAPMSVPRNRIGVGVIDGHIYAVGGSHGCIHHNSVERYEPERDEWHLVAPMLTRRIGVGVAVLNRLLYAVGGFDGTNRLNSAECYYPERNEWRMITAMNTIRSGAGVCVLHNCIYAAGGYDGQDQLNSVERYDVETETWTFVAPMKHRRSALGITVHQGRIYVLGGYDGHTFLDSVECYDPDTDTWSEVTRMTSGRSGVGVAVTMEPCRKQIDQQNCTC
CAL PDZ FP-1 – CAL PDZ peptide-binding inhibitors, primary screen, biochemical, fluorescence polarization, Cer-tagged CAL PDZ, HTS. inhibition, % at 20 µM. actives 0.02% (n = 330,000). purified CAL PDZ, TMR-peptide fluorescence polarization, 1 h. AID 504414, 2011;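 active = highest replicate inhibition of at least 40%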
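Material: tagged CAL PDZ domain; buffer or medium: 25 mM sodium phosphate pH 7.4, 150 mM NaCl, TCEP, IgG, Thesit; compound dosing: single point, 20 µM; schedule: 1 h incubation at room temperature before polarization reading; measured by: FP readout, S and P plane fluorescence; read-out basis: percent inhibition from loss of millipolarization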
LANA DNA inh – inhibitors of KSHV C-LANA binding to DNA, primary screen, biochemical, fluorescence polarization, FAM-LBS DNA, MBP-C-LANA, single point; Kaposi's sarcoma herpesvirus LANA C-terminal domain (residues 932-1162) DNA binding; inhibition, % at 9 µM; actives 0.078% (n = 340,000);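 active = highest replicate inhibition at or above 60% at 9 µM, even if other replicates fall short; inactive = all replicates below 60% inhibition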
CaV13 ICDI inh – Disruptors of the CACNA1D IQ motif to Ca2+-dependent inactivation inhibitor domain association, primary screening, Förster resonance energy transfer in intact living …; HEK cells, CFP/YFP FRET ICDI-IQ, plate reader, 10 min; percent FRET-ratio fall versus neutral wells; inhibition, % at 12.3 µM; actives 0.098% (n = 340,000);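 active = mean replicate inhibition of at least 30% and at least 1% of replicates passing that level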
LANA-H2B inh – blockers of LANA interaction with H2A/H2B – biochemical, FP readout, HTS, primary screen; inhibition, % (concentration not given with the values); cell-free LANA-H2A/H2B peptide, fluorescence polarization; Protein LANA1 (Human herpesvirus 8 type P (isolate GK18)), Q9QR71; actives 0.6% (n = 320,000); AID 2629, 2010; in the data active = inhibition mostly above about 10%, no sharp cut-off; inactive = mostly below about 6.7%
CAL PDZ FP-2 – untagged CAL PDZ binding inhibitors, primary screen, biochemical, fluorescence polarization, HTS. Golgi-associated PDZ and coiled-coil motif-containing protein (Homo sapiens), Q9HD26. purified CAL PDZ, TMR-peptide fluorescence polarization, 1 h. inhibition, % at 24.9 µM. actives 0.92% (n = 300,000). AID 602252, 2012;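 active = mean inhibition of at least 30% with at least half of replicates also reaching 30%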
Numbers stand for hits; n = inactive; x = no result shown; ! = a repeat was not active. This is a sample that favours compounds with a hit; in the whole collection about 1.5% have one here.

SMILES | Keap1 Nrf2 FP | CAL PDZ FP-1 | LANA DNA inh | CaV13 ICDI inh | LANA-H2B inh | CAL PDZ FP-2
CC(CNC(=O)[C@@H](Cc1ccccc1)NC(=O)[C@H]1O[C@@H](n2cnc3c(=O)[nH]c(N)nc32)[C@H](O)[C@@H]1O)c1ccccc1 (some centres undefined) | x | x | x | n | x | x
CN(C)/N=C/C=C1\CCC/C(=C/c2cccs2)C1=O | n | n | n | n | n | n
COc1ccc(-c2coc3c(C(=O)Nc4cccnc4)cccc23)c(C)c1 | x | x | x | n | x | x
Cc1ccc(NC(=O)C2CCCN2C(=O)OC(C)(C)C)cc1C (centres undefined) | n | n | n | n | n | n
O=C(Nc1ccc(N2CCCC2)cc1)C(Cl)c1ccccc1 (centres undefined) | n | n | n | x | 28 | n
Cc1cccn2c(=O)c(/C=C(\C#N)C(N)=O)c(Oc3ccccc3)nc12 | n | n | n | 38 | n | x
CCN(CC(=O)Nc1c(F)cccc1F)C(=O)CCCc1c[nH]c2ccccc12 | n | n | n | n | n | n
CC(=O)N1c2ccc(S(=O)(=O)N3CCC(C(=O)Nc4cc(C)ccn4)CC3)cc2CC1C (centres undefined) | n | n | n | n | n | 67.3
COC(=O)C1=C(C)N(C)C(=NCc2ccc(C(F)(F)F)cc2)NC1c1cccc(F)c1 (centres undefined) | x | x | x | n | x | x
Cc1ccnc(SCC(=O)c2cc3ccccc3o2)n1 | n | n | 74.2 | n | x | n
O=C1C(=Cc2cccs2)Oc2ccccc21 | n | n | n | n | x | n
O=C(c1ccccc1)N1CCC2CCN(S(=O)(=O)c3ccccc3)CC21 (centres undefined) | x | x | x | n | x | x
COC(=O)[C@]1(C)N[C@H](CN(C)C(=O)Nc2ccc(C)cc2)[C@@H]2C(=O)N(C)C(=O)[C@@H]21 | n | n | n | n | 160 | n
CN(C)CCNC(=O)c1ccc(-c2cnn(C)c2)c2ccoc12 | x | x | x | n | x | x
COc1ccc(C(=O)Nc2nc3ccccc3c(=O)[nH]2)cc1 | n | x | n | n | 39.8 | n
COc1ccc(OC)c(NC(=O)CSc2ccc3ccccc3c2)c1 | n | n | n | x | n | n
CSc1ccc(S(=O)(=O)NCc2ccc(Cl)cc2Cl)cc1 | n | n | n | n | n | x
Cc1cc(-c2ccccc2)nc2c(Br)c(=O)[nH]n12 | n | n | n | n | 13 | n
COc1ccc(CNc2ccc(C)c(C)c2)cc1 | n | n | n | n | n | n
O=C(c1ccccc1)N1CCN(c2ccc(NCc3ccc4c(c3)OCO4)cc2)CC1 | n | n | n | 56 | n | x
O=C(CSc1ncccn1)N1CCC(Cc2ccccc2)CC1 | n | n | n | n | n | n
CCCN1C(=O)N(C)C(N(O)C(=O)NC)C1(C)C (centres undefined) | n | n | n | x | n | 38.6
CCOc1cc(N2CCOCC2)c(OCC)cc1NC(=O)COC(=O)c1cc(C)cc(C)c1 | n | n | n | n | n | n
O=C(c1cnn(C(=O)CN2CCCC2=O)c1)c1ccccc1O | n | n | n | n | n | 93
CCc1ccccc1N(CC(=O)NCCc1ccccc1)C(=O)CCC(=O)Nc1ccccn1 | n | n | n | n | n | 65.1
SMILES | Keap1 Nrf2 FP | CAL PDZ FP-1 | LANA DNA inh | CaV13 ICDI inh | LANA-H2B inh | CAL PDZ FP-2
CCOC(=O)C1CCCN(c2nc3ccccc3nc2C(C#N)C(=O)OCCOC)C1 (centres undefined) | n | n | n | n | 20 | n
Cc1nn(C(C)C(=O)NCc2ccccc2Cl)c(=O)c2c1sc1ccccc12 (centres undefined) | n | n | n | n | n | 70
Cc1ccc(COC(=O)c2nn(C)c(=O)c3ccccc23)cc1 | n | n | n | n | n | n
CC(C)(C)c1ccc(C(=O)C2CCCN(C(=O)c3ccccn3)C2)cc1 (centres undefined) | n | n | n | n | x | n
Cc1ccc(S(=O)(=O)Nc2cc3c(cc2N2CCOCC2)n(C)c(=O)c(=O)n3C)cc1 | n | n | n | n | n | 35.9
COc1ccc(NS(=O)(=O)c2ccc(/C=C/C(=O)O)cc2)cc1S(=O)(=O)N1CCOCC1 | n | n | n | n | n | 44
O=C(O)Cn1c(-c2ccccc2)nc2ccccc21 | n | x | n | x | n | n
C[C@]12CCC(=O)C[C@@H]1CC[C@@H]1[C@@H]2CC[C@]2(C)[C@@H](C(=O)COC(=O)CCC(=O)O)CC[C@@H]12 | n | n | n | n | n | 167.1!
O=C(Cc1csc(-c2ccccc2)n1)NCc1ccccc1F | x | x | x | 38 | n | x
CS(=O)(=O)N1CCN(c2ccccc2NC(=O)c2cc3ccccc3o2)CC1 | n | n | n | n | n | n
CCC1CCC2(CC1)NC(=O)N(CC(=O)Nc1ccc(OC)c(Cl)c1)C2=O (centres undefined) | n | n | n | n | n | 81
CC(C)c1cc2c(c(O)c1O)[C@@]13CCCC(C)(C)C1CC2OC3=O (some centres undefined) | n | n | n | x | n | n
COc1ccc(C2(c3ccc(OC)cc3)NC(=O)N(CC(=O)Nc3ccc(OC)c(OC)c3)C2=O)cc1 | n | n | n | n | n | 51
O=c1cccccc1NCc1ccccc1 | n | n | n | n | n | n
O=C(CNC(=O)c1ccc(N2CCCC2=O)cc1)Nc1ccc(F)c(F)c1F | n | n | n | n | n | n
COCCN1CCN(C(=O)C2CCC(=O)N(CCc3cccc(F)c3)C2)CC1 (centres undefined) | n | n | n | n | n | n
CNC(=O)c1cn(-c2ccc(Cl)cc2)c(=O)c2ccccc12 | n | x | n | n | n | 48
NS(=O)(=O)c1ccc(CCNC(=O)COC(=O)Cc2ccc([N+](=O)[O-])cc2)cc1 | n | n | n | n | n | 34.1
O=C(Cc1cccc2ccccc12)Nc1cc(C(=O)O)cc(C(=O)O)c1 | n | n | n | n | n | 44
COC(=O)C1(C(F)(F)F)N=C(N(C)C)OC(N(C)C)=N1 | n | n | n | n | n | 42
CN(C)C(=O)C[C@H]1C[C@@H]2c3cc(NC(=O)NC4CCCC4)ccc3O[C@@H]2[C@@H](CO)O1 | x | x | x | n | x | x
COc1ccc(CCNC(=O)C2CCC(C(C)(C)C)CC2)cc1OC (centres undefined) | n | n | n | n | 57.8 | n
COc1cc(C(=O)OCC(C)=O)cc(NC(=O)c2ccco2)c1OC | n | n | n | 178.6 | n | n
CCOc1cc(N2CCOCC2)c(OCC)cc1NC(=O)COC(=O)c1ccc([N+](=O)[O-])o1 | n | n | n | n | x | 92.3
O=C(NCc1ccc2c(c1)OCO2)c1nc(Cn2cc(Br)cn2)no1 | n | n | n | n | n | 37

Screening data: PubChem BioAssay, Broad Institute
